From ChEMBL document CHEMBL1139474, “Cellular apoptosis and cytotoxicity of phenolic compounds: a quantitative structure-activity relationship study” (J Med Chem, 2005)

Assays:
[1] = Cytotoxicity against human CEM/VLB cells
[2] = system: MCF7; test: Cytotoxicity against human MCF7 cells
[3] = system: L1210; test: Cytotoxicity against mouse L1210 cells; conditions: mouse, l1210
[4] = system: L1210; test: Activity against caspase-mediated apoptosis in mouse L1210 cells at 0.1 mM; format: functional
[5] = system: CCRF-CEM; test: Cytotoxicity against human CCRF-CEM cells
[6] = system: L1210; test: Activity against caspase-mediated apoptosis in mouse L1210 cells; format: functional
[7] = system: HL-60; test: Cytotoxicity against human HL60 cells; format: cell-based
Summary of the method: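 HL-60 cells grown at 37 °C in RPMI with L-glutamine and 10% FBS, then seeded at (2–5) × 10⁴ cells/mL, in duplicate, at eight or more concentrations. Compounds were diluted in unsupplemented RPMI and added 1:10. After 48 h of continuous exposure, CyQUANT GR nucleic-acid dye fluorescence was read (ex 485/em 530 nm). IC50 is the concentration giving 50% lower fluorescence than controls, taken from the dose-response curve.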

Row | SMILES | log(1/ID50) [1] | log(1/ID50) [2] | log(1/ID50) [3] | Activity [4] [%] | log(1/ID50) [5] | log(1/ID50) [6] | log(1/ID50) [7]
1 | CCc1ccc(O)cc1 | 3.84 | 2.91 | 3.86 | <15 | 3.79 |  | 
2 | CC(C)(C)c1ccccc1O |  |  | 4 | <15 |  | 2.42 | 
3 | NC(=O)c1ccc(O)cc1 | 2.38 |  | 2.48 | <15 | 2.23 |  | 
4 | Oc1cccc(Br)c1 |  |  | 3.82 | <15 |  | 1 | 
5 | CCCCOc1ccc(O)cc1 |  |  | 5.2 | <15 |  | 0.14 | 
6 | NS(=O)(=O)c1ccc(O)cc1 | 2.11 |  | 2.5 | <15 | 2.31 |  | 
7 | Oc1ccc(Oc2ccccc2)cc1 |  | 3.99 | 4.97 | <15 |  | 0.19 | 
8 | CCCCc1ccc(O)cc1.Cl |  |  |  | <15 |  |  | 3.52
9 | CCCCCCOc1ccc(O)cc1 | 5.37 |  | 5.5 | <15 | 5.34 |  | 
10 | Oc1ccccc1I |  |  | 3.95 | <15 |  | 2.38 | 
11 | CCCc1ccccc1O |  |  | 3.49 | <15 |  | 2.16 | 
12 | N#Cc1cccc(O)c1 |  |  | 3.11 | <15 |  | 1.11 | 
13 | CC(C)c1ccccc1O |  |  | 3.5 | <15 |  | 2.38 | 
14 | CCCc1ccc(O)cc1 | 3.73 |  | 4.04 | <15 | 3.72 |  | 
15 | Oc1ccc(I)cc1 | 3.86 |  | 3.86 | <15 | 4.29 |  | 
16 | Oc1cccc(F)c1 |  |  | 3.46 | <15 |  | 0.82 | 
17 | COc1cccc(O)c1 [1-hydroxy-3-methoxybenzene] |  |  | 3.71 | <15 |  | 1.31 | 
18 | CCOc1ccc(O)cc1 [1-hydroxy-4-ethoxybenzene] |  | 3.7 | 4.64 | <15 |  |  | 
19 | CCCOc1ccc(O)cc1 [1-hydroxy-4-propoxybenzene] |  |  | 4.85 | <15 |  | 0.09 | 3.7
20 | Nc1cccc(O)c1 [3-AMINOPHENOL] |  |  |  | <15 |  | 1.25 | 
